# Assay outcomes deposited in PubChem by The Scripps Research Institute Molecular Screening Center.
# TAAR1 antagonist – human TAAR1 antagonism; CHO RD-HGA16 TAAR1, Fluo-8 calcium fluorescence, antagonist; inhibition, % at 3 µM; AID 624466; hit rate 1.5% among 360,000;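 active = inhibition above a per-plate cutoff, the mean inhibition of test compounds on that plate plus 3 SD, cut at about 49% in these data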;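 also: 0% = DMSO plus EC80 beta-PEA response and 100% = DMSO alone without agonist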
#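 Test system – hTAAR1-expressing CHO RD-HGA16 cells, Gα16-coupled · Also added – β-PEA at EC80 concentration, post-compound challenge · Compound – 3 µM, single point · Incubation – dye loading 75 min at 37 °C, then 30 min room temperature · Measured by – Fluo-8 intracellular calcium dye fluorescence, real-time kinetic reads · Benchmarks – vehicle and agonist controls · Replicates – singlicate, one well per test compound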
# TAAR1 agonist – human TAAR1 agonism; Q96RJ0; AID 624467; activation, % at 3 µM; CHO RD-HGA16 TAAR1, Fluo-8 calcium fluorescence; vehicle wells 0%, saturating PEA agonist 100%; hit rate 0.99% among 360,000;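 active = activation above the mean activation of all test compounds in the run plus 3 SD, cut at about 38% in these data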
#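 Test system: RD-HGA16 (CHO) cells co-expressing Gα16 and hTAAR1 / Benchmarks: DMSO vehicle as 0%, PEA at EC100 as 100% / Repeats: no replicates (n 1) / Measure: % activation from peak over basal fluorescence ratio, DMSO-to-PEA scaled / Timing: 17-24 h plating, Fluo-8 75 min 37 °C, 30 min RT / Technique: kinetic Fluo-8 calcium fluorescence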
# OX1R antag-1 – human HCRTR1 antagonism; hit rate 0.43% among 330,000; O43613; AID 434989; inhibition, % at 5 µM; CHO/OX1R cells, Fluo-8 calcium fluorescence, orexin A;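 active = inhibition above its plate's threshold, mean inhibition of all tested compounds on the plate plus 3 SD, cut at about 37% in these data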;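 also: 0% = orexin A challenge wells and 100% = SB-334867-A antagonist wells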
# Target sequence (O43613 whole entry, looked up): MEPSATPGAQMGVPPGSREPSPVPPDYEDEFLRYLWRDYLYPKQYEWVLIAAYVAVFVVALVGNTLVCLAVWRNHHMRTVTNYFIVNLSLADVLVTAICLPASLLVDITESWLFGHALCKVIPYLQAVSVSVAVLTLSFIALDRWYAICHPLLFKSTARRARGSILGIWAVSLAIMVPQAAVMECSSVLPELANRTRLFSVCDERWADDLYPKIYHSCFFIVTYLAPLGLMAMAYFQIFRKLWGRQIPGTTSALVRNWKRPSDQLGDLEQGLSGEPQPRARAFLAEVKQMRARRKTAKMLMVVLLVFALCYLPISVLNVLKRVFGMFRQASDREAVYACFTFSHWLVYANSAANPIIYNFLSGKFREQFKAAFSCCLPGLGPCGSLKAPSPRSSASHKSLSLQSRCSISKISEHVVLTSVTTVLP
# CHO parental Ca – counter-screen: ATP calcium response change in parental CHO cells | parental CHO-K1, ATP-induced calcium, Fluo-8 fluorescence | inhibition, % at 5.6 µM | hit rate 0.63% among 330,000;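 active = inhibition above that plate's mean sample inhibition plus 3 SD, cut at about 26% in these data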;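 also: 0% = ATP-challenged DMSO wells and 100% = DMSO wells without ATP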
#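 Material – parental CHO cells · Reagent – ATP stimulus · Compound – single nominal dose of 5.6 µM per compound · Detection – Fluo-8 fluorescence · Read-out basis – percent inhibition of calcium signal · Controls – ATP-challenged DMSO wells low, unchallenged DMSO wells high · Repeats – no replicates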
# OX1R antag-2 – OX1R (human) antagonism. OX1R-expressing cells, FRET antagonist read-out. inhibition, % at 6.6 µM. hit rate 1.8% among 330,000. O43613. AID 485270; in the data active = inhibition mostly above about 38%, no sharp cut-off; inactive = mostly below about 40%;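 also: 0% = agonist challenge alone and 100% = reference antagonist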
# OX1R Fluo8 conf – confirmation of human orexin 1 receptor antagonists; shares compounds with OX1R antag-1; hit rate 38% among 1,100; AID 492963; inhibition, % at 5 µM; CHO/OX1R cells, orexin A calcium Fluo-8 fluorescence; in the data active = inhibition above about 29%;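 also: 0% = agonist challenge alone and 100% = reference antagonist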
# CHO Ca counter – signal in parental CHO cells, OX1R antagonist counter-screen | inhibition, % at 5.6 µM | shares compounds with OX1R antag-1 | hit rate 9.3% among 1,100 | parental CHO-K1, ATP-induced calcium, Fluo-8 fluorescence;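 active = inhibition above a per-plate limit, the mean inhibition of that plate's test compounds plus 3 SD, cut at about 25% in these data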;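 also: 0% = ATP challenge with DMSO and 100% = DMSO without ATP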
# The depositor's hits bear a star; / = no result shown. Sampled rows, rich in hits. Any-hit rate of the full collection: about 4%.
SMILES,TAAR1 antagonist,TAAR1 agonist,OX1R antag-1,CHO parental Ca,OX1R antag-2,OX1R Fluo8 conf,CHO Ca counter
COc1ccc(NC(=S)N2CCC(c3nc4ccccc4o3)CC2)c(OC)c1,-6,7,-32,-24,8,/,/
Cc1ccc(C)c(OCC(=O)Nc2ccc3c(c2)OCO3)c1,/,/,-26,-22,1,/,/
CC1(C)CC(=O)C=C(Nc2cccc(Cl)c2Cl)C1,-6,2,-23,-23,8,/,/
COC(=O)C1=C(C)N(Cc2ccc(Br)cc2)C(=S)NC1c1ccccc1 (stereo not drawn),10,0,/,/,/,/,/
COc1ccc(NS(=O)(=O)c2ccc(N3CCCCC3)c(N)c2)cc1,15,20,62*,12,16,20,65*
CCOc1ccc(NC(=O)C2CCCN2S(=O)(=O)c2ccc3c(c2)C(C)(C)C(=O)N3C)cc1 (stereo not drawn),0,-1,-27,-22,9,/,/
CCN(Cc1nc2cc(Cl)ccc2c(=O)[nH]1)C(=O)c1cc(C2CC2)nn1-c1ccccc1,1,-2,/,/,/,/,/
CCOC(=O)C1=C(O)C(=O)N(c2ccc(S(N)(=O)=O)cc2)C1c1ccc([N+](=O)[O-])cc1 (stereo not drawn),-21,11,8,-2,28,/,/
Cc1ccc([C@@H]2C[C@H]3[C@@H](CN2S(=O)(=O)c2ccc(Cl)cc2)C(=O)C[C@@H](c2ccc(Cl)cc2)N3S(=O)(=O)c2ccccc2C)cc1,-16,3,/,/,/,/,/
CCOC(=O)c1ccccc1NC(=O)c1cncc(Br)c1,2,1,/,/,/,/,/
COc1ccc(NS(=O)(=O)c2ccc(NC(=S)NC(=O)C(C)C)cc2)cc1,20,77*,31,18,31,32*,13
CC(=O)Nc1ccc(-c2csc(NC(=O)c3ccc(C)o3)n2)cc1,42,17,-8,-10,24,/,/
CCOC(=O)C(Cc1ccccc1)NC(=O)Cn1nnc(-c2ccccc2)n1 (stereo not drawn),15,25,29,13,25,52*,17
COc1cccc(C(O)c2nc(-c3ccccc3)cs2)c1 (stereo not drawn),11,2,/,/,/,/,/
CC(C(=O)Nc1ccccc1)c1ccc(-c2ccccc2)c(F)c1 (stereo not drawn),/,/,40*,13,31,13,23
COC(=O)[C@H](Cc1c[nH]c2ccccc12)NC(=O)CCCc1c[nH]c2ccccc12,45,18,47,23,40,64*,15
COc1ccc(N(CC(=O)Nc2cccc(N(C)S(C)(=O)=O)c2)S(=O)(=O)c2ccc(C)cc2)cc1,19,12,27,-4,28,10,1
C[C@@H]1OC(C2CCCCC2)N(C)[C@H]2C[C@H]3c4[nH]c5cccc(-c6ccccc6)c5c4CCN3C(=O)[C@@H]12 (stereo partly drawn),6,6,/,/,/,/,/
COc1ccc(NC(=O)c2ccccc2SCc2ccccc2)cc1,11,1,/,/,/,/,/
O=C(N/N=C/c1cccc([N+](=O)[O-])c1)c1cccc2cc[nH]c12,11,0,11,10,20,/,/
COc1cc(CNC(C)c2ccccc2)cc(Br)c1OCc1ccccc1 (stereo not drawn),38,18,46*,-3,-2,22,-3
COc1ccc(OCc2n(CC(=O)OC3CC(C)CCC3C(C)C)c3ccccc3[n+]2C)cc1 (stereo not drawn),5,22,40*,22,8,47*,1
Cc1ccc(NC(=O)c2ccc3c(c2)C(=O)N(c2cc(C)ccc2C)C3=O)nc1,-20,4,3,9,12,/,/
CN(C)Cc1c(C(C)(C)O)[nH]c2cc(F)ccc12,1,0,/,/,/,/,/
C[C@@H]1CN([C@@H](C)CO)C(=O)c2cccc(NC(=O)Nc3ccc(F)cc3)c2O[C@@H]1CN(C)Cc1ccc(Oc2ccccc2)cc1,28,19,52*,28,4,62*,24
SMILES,TAAR1 antagonist,TAAR1 agonist,OX1R antag-1,CHO parental Ca,OX1R antag-2,OX1R Fluo8 conf,CHO Ca counter
Cc1cccc(C(=O)Oc2ccc(/C=N/NC(=O)Cc3ccc([N+](=O)[O-])cc3)cc2)c1,-19,3,-4,-5,23,/,/
Cc1cccc(C)c1NC(=O)C1(C)CSCC(=O)N1CCc1ccc(O)cc1 (stereo not drawn),-26,9,/,/,/,/,/
CN(C)CCCn1c2c(c(SCC(=O)Nc3ccc4c(c3)OCCO4)nc1=O)CCCC2,-8,-1,/,/,/,/,/
OC(CNCC1COc2ccccc2O1)COc1ccccc1F (stereo not drawn),-15,3,-27,-21,11,/,/
Cc1nn(-c2ccccc2)c2nc(N)c(C#N)c(-c3ccc(O)c(O)c3)c12,51*,8,36,3,9,34*,6
CCCN(CCC)Cc1cc(=O)oc2cc(C)c(Cl)cc12,-18,1,/,/,/,/,/
CCCCOCC1CN(CCCC)S(=O)(=O)c2c(F)cccc2O1 (stereo not drawn),9,3,/,/,/,/,/
CC(NC(=O)CNC(=O)c1cccs1)c1cccc(C(F)(F)F)c1 (stereo not drawn),-18,0,-2,-9,7,/,/
CC1CC(C)CN(CCCNC(=O)CCC(=O)N2CC(C)Oc3ccccc32)C1 (stereo not drawn),-24,1,-27,-14,7,/,/
COc1ccc(C(=O)OCc2csc(C)n2)c(O)c1,-10,1,-12,-12,17,/,/
Cc1ccc(-c2cc3nc(-c4ccccc4)cc(N4CCC5(CC4)OCCO5)n3n2)cc1,24,-1,39,12,40,36*,-10
COc1ccc(S(=O)(=O)n2nc(OC(=O)c3c(-c4ccccc4Cl)noc3C)cc2N)cc1,4,13,36,4,41,-8,-13
COc1cc(OC)cc(C(=O)OCC(=O)Nc2nnc(-c3ccccc3)o2)c1,0,-1,/,/,/,/,/
Fc1ccc(NC(=S)Nc2ccc(F)c(Cl)c2)cc1Cl,/,/,34,24,36,37*,61*
Cc1csc(NS(=O)(=O)c2cccc([N+](=O)[O-])c2)n1,1,1,-7,6,15,/,/
O=C(N[C@H](C(=O)N1CCC[C@H]1C(=O)NCCc1ccccc1Cl)c1ccccc1)c1ccc(Cl)c(Cl)c1,44,4,/,/,/,/,/
Cc1cc(O)cc(=O)n1-c1cc(F)c(F)c(F)c1,-11,1,/,/,/,/,/
NCCc1ccc(O)c(O)c1,/,/,-2,-2,10,/,/
